Source: ChEMBL document CHEMBL4689842, “EUbOPEN Chemogenomics Library wave 1” (2021)

Tested on: U2OS
Assay: Multiplex assay against U2OS
Assay type: toxicity, cell-based
Details: human
Procedure, shortened: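 Cells were classed with CellPathfinder machine-learning gating, first as Hoechst high-intensity objects or normal cells, then (normal cells) as healthy, pyknosed or fragmented nuclei, and finally (pyknosed cells) as mitotic or apoptotic. Staining of live cells at seeding used Hoechst33342, BioTracker Green Microtubule Cytoskeleton Dye, MitoTracker Red and Annexin V Alexa Fluor 680, with imaging on a CQ1 microscope at 37°C and 5% CO2 after compound addition. Tubulin, mitochondrial-mass and membrane-permeability phenotypes are per cents of healthy-nucleus cells.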

[1] = 12 h, 1 µM, compound concentration 1 uM, replicate 1
[2] = 12 h, 1 µM, compound concentration 1 uM, replicate 2
[3] = 12 h, 10 µM, compound concentration 10 uM, replicate 1
[4] = 12 h, 10 µM, compound concentration 10 uM, replicate 2
[5] = 24 h, 1 µM, compound concentration 1 uM, replicate 1
[6] = 24 h, 1 µM, compound concentration 1 uM, replicate 2
[7] = 24 h, 10 µM, compound concentration 10 uM, replicate 1
[8] = 24 h, 10 µM, compound concentration 10 uM, replicate 2
[9] = 48 h, 1 µM, compound concentration 1 uM, replicate 1
[10] = 48 h, 1 µM, compound concentration 1 uM, replicate 2
[11] = 48 h, 10 µM, compound concentration 10 uM, replicate 1
[12] = 48 h, 10 µM, compound concentration 10 uM, replicate 2

CCOc1cc(C(=O)N2CCC(N3CCN(C)CC3)CC2)ccc1Nc1ncc2c(n1)N(C1CCCC1)c1ccccc1C(=O)N2C
Population Apoptotic (%) [1]: 73% | Population Fragmented Nuclei (%) [1]: 14% | Population Healthy Nuclei (%) [1]: 70% | Population Hoechst High Intensity Objects (%) [1]: 6% | Population Membrane Permeable-Phenotype (%) [1]: 8% | Population Mitochondria Different-Phenotype (%) [1]: 75% | Population Mitotic Cells (%) [1]: 26% | Population Normal (%) [1]: 93% | Population Pyknosed Nuclei (%) [1]: 15% | Population Tubulin-Different-Phenotype (%) [1]: 69% | Total Cell Count [1]: 153 | Population Apoptotic (%) [2]: 75% | Population Fragmented Nuclei (%) [2]: 6% | Population Healthy Nuclei (%) [2]: 80% | Population Hoechst High Intensity Objects (%) [2]: 10% | Population Membrane Permeable-Phenotype (%) [2]: 4% | Population Mitochondria Different-Phenotype (%) [2]: 76% | Population Mitotic Cells (%) [2]: 25% | Population Normal (%) [2]: 89% | Population Pyknosed Nuclei (%) [2]: 12% | Population Tubulin-Different-Phenotype (%) [2]: 48% | Total Cell Count [2]: 67 | Population Apoptotic (%) [3]: 83% | Population Fragmented Nuclei (%) [3]: 19% | Population Healthy Nuclei (%) [3]: 48% | Population Hoechst High Intensity Objects (%) [3]: 7% | Population Membrane Permeable-Phenotype (%) [3]: 95% | Population Mitochondria Different-Phenotype (%) [3]: 97% | Population Mitotic Cells (%) [3]: 16% | Population Normal (%) [3]: 92% | Population Pyknosed Nuclei (%) [3]: 32% | Population Tubulin-Different-Phenotype (%) [3]: 100% | Total Cell Count [3]: 181 | Population Apoptotic (%) [4]: 92% | Population Fragmented Nuclei (%) [4]: 21% | Population Healthy Nuclei (%) [4]: 50% | Population Hoechst High Intensity Objects (%) [4]: 6% | Population Membrane Permeable-Phenotype (%) [4]: 93% | Population Mitotic Cells (%) [4]: 7% | Population Normal (%) [4]: 93% | Population Pyknosed Nuclei (%) [4]: 27% | Total Cell Count [4]: 69 | Population Apoptotic (%) [5]: 50% | Population Healthy Nuclei (%) [5]: 61% | Population Hoechst High Intensity Objects (%) [5]: 4% | Population Membrane Permeable-Phenotype (%) [5]: 2% | Population Mitochondria Different-Phenotype (%) [5]: 64% | Population Mitotic Cells (%) [5]: 50% | Population Normal (%) [5]: 95% | Population Pyknosed Nuclei (%) [5]: 22% | Population Tubulin-Different-Phenotype (%) [5]: 17% | Total Cell Count [5]: 142 | Population Apoptotic (%) [6]: 22% | Population Fragmented Nuclei (%) [6]: 16% | Population Healthy Nuclei (%) [6]: 72% | Population Hoechst High Intensity Objects (%) [6]: 5% | Population Membrane Permeable-Phenotype (%) [6]: 5% | Population Mitochondria Different-Phenotype (%) [6]: 65% | Population Mitotic Cells (%) [6]: 77% | Population Normal (%) [6]: 94% | Population Pyknosed Nuclei (%) [6]: 11% | Population Tubulin-Different-Phenotype (%) [6]: 27% | Total Cell Count [6]: 71 | Population Apoptotic (%) [7]: 92% | Population Fragmented Nuclei (%) [7]: 23% | Population Healthy Nuclei (%) [7]: 17% | Population Hoechst High Intensity Objects (%) [7]: 7% | Population Membrane Permeable-Phenotype (%) [7]: 93% | Population Mitochondria Different-Phenotype (%) [7]: 100% | Population Mitotic Cells (%) [7]: 7% | Population Normal (%) [7]: 92% | Total Cell Count [7]: 215 | Population Apoptotic (%) [8]: 88% | Population Fragmented Nuclei (%) [8]: 10% | Population Healthy Nuclei (%) [8]: 30% | Population Hoechst High Intensity Objects (%) [8]: 11% | Population Membrane Permeable-Phenotype (%) [8]: 100% | Population Mitochondria Different-Phenotype (%) [8]: 96% | Population Mitotic Cells (%) [8]: 11% | Population Normal (%) [8]: 88% | Population Pyknosed Nuclei (%) [8]: 59% | Population Tubulin-Different-Phenotype (%) [8]: 100% | Total Cell Count [8]: 85 | Population Apoptotic (%) [9]: 53% | Population Fragmented Nuclei (%) [9]: 15% | Population Healthy Nuclei (%) [9]: 64% | Population Hoechst High Intensity Objects (%) [9]: 3% | Population Membrane Permeable-Phenotype (%) [9]: 1% | Population Mitochondria Different-Phenotype (%) [9]: 28% | Population Mitotic Cells (%) [9]: 46% | Population Normal (%) [9]: 96% | Population Pyknosed Nuclei (%) [9]: 19% | Population Tubulin-Different-Phenotype (%) [9]: 9% | Total Cell Count [9]: 151 | Population Apoptotic (%) [10]: 42% | Population Fragmented Nuclei (%) [10]: 13% | Population Healthy Nuclei (%) [10]: 72% | Population Hoechst High Intensity Objects (%) [10]: 5% | Population Membrane Permeable-Phenotype (%) [10]: 12% | Population Mitochondria Different-Phenotype (%) [10]: 40% | Population Mitotic Cells (%) [10]: 57% | Population Normal (%) [10]: 94% | Population Pyknosed Nuclei (%) [10]: 14% | Population Tubulin-Different-Phenotype (%) [10]: 25% | Total Cell Count [10]: 81 | Population Apoptotic (%) [11]: 93% | Population Fragmented Nuclei (%) [11]: 34% | Population Healthy Nuclei (%) [11]: 1% | Population Hoechst High Intensity Objects (%) [11]: 14% | Population Membrane Permeable-Phenotype (%) [11]: 100% | Population Mitochondria Different-Phenotype (%) [11]: 100% | Population Mitotic Cells (%) [11]: 6% | Population Normal (%) [11]: 85% | Population Pyknosed Nuclei (%) [11]: 63% | Population Tubulin-Different-Phenotype (%) [11]: 100% | Total Cell Count [11]: 281 | Population Apoptotic (%) [12]: 100% | Population Fragmented Nuclei (%) [12]: 16% | Population Healthy Nuclei (%) [12]: 20% | Population Hoechst High Intensity Objects (%) [12]: 18% | Population Membrane Permeable-Phenotype (%) [12]: 93% | Population Mitochondria Different-Phenotype (%) [12]: 86% | Population Mitotic Cells (%) [12]: 0% | Population Normal (%) [12]: 81% | Population Pyknosed Nuclei (%) [12]: 62% | Population Tubulin-Different-Phenotype (%) [12]: 93% | Total Cell Count [12]: 103
